Consider 15 molecules from PubChem BioAssay.

A short description of assay [1]: Her2 expression decrease, cell viability multiplex – SKBR3 breast tumor cells, AlphaScreen, ATP viability, primary screen (AID 461;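 active = Her2 level under about 52% in both replicate screens, with viability over 70% of control, limit read from the data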;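 as to Her2 level: lower value means less Her2 protein in the cells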;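 as to viability: percent of carrier control wells set as 100% viability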). Particulars: SKBR3 Her2 protein level, 18-24 h, measured here: SKBR3 viability, ATP luminescence, at 10 µM.
For assay [2], the target named is Receptor tyrosine-protein kinase erbB-2 (Homo sapiens) (UniProt P04626). The description is as above. Particulars: 18-24 h, at 10 µM, stronger effect = lower value.
Sequence of Receptor tyrosine-protein kinase erbB-2 (Homo sapiens) (P04626 whole entry, looked up): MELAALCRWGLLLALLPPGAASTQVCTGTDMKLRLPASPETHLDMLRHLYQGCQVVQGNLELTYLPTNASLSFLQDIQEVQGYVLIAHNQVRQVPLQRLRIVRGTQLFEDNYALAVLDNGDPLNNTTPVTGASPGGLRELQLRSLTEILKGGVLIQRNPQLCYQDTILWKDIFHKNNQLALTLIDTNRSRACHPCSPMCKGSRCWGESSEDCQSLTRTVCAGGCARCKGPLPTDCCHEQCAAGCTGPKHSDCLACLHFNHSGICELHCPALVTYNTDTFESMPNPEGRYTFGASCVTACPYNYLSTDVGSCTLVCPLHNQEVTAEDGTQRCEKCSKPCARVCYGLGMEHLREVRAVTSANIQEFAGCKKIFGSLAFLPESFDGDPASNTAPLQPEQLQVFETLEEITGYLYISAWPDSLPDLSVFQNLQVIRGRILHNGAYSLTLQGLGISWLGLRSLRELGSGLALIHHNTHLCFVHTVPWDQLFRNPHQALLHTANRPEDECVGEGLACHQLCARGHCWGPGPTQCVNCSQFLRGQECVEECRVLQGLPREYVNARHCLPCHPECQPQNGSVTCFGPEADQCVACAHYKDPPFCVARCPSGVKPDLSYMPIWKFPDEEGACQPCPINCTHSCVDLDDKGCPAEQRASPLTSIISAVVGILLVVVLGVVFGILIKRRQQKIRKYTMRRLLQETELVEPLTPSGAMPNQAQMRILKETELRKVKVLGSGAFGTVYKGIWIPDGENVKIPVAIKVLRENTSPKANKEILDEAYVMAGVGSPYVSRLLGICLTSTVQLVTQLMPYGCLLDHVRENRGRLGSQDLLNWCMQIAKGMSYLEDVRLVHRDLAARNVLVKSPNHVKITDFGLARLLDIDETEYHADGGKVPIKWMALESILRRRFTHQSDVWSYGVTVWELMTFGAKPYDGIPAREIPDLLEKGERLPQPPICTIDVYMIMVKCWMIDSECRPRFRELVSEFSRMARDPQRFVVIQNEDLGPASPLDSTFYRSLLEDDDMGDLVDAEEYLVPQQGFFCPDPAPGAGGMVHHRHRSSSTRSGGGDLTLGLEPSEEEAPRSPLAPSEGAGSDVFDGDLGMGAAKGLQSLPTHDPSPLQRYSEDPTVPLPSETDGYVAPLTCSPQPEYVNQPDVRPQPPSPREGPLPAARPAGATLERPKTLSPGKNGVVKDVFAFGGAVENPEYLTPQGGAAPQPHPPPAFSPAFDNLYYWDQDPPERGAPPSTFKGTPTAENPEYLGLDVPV
A short description of assay [3]: reduced viability of SK-BR-3 breast cancer cells – cell-based, 24 h, human, pilot screen (AID 572).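 Also: compound exposure lasted between 18 and 24 h rather than exactly 24 h; 100% = carrier-treated control wells.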 To be noted: SK-BR-3 viability, CellTiter-Glo luminescence, at 10 µM, stronger effect = lower value. A general note: Cellular ATP, detected with luciferase, serves as a proxy for viable cell number.
Assay [4] is described as follows: HUVEC growth inhibition – cell-based, human, primary screen (AID 575;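 active = viability at or below 30% in both replicate assays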;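 also: 100% = median of untreated cell wells with 0.1% DMSO on each plate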). To be noted: HUVEC proliferation, CellTiter-Glo luminescence, 72 h; at 10 µM; stronger effect = lower value. In outline:
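Test system: HUVEC primary cells. Quantity: 1250 endothelial cells in each well. Dosing: single-point 10 µM, DMSO 0.1% final. Incubation: 72 h treatment at 37 °C. Measured by: CTG luminescence. Control set: DMSO cell controls and MePR drug controls. Plate: collagen-coated 384-well format.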

A short description of assay [5]: H69AR cell proliferation blockers – human, duplicate replicates, primary screen (AID 580;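 active = viability at or under a set limit in both replicates, limit being median viability minus 3 SD, cut at about 48% in these data, passing the limit was not always enough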;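 also: 100% = mean luminescence of untreated wells and 0% = no signal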). Particulars: H69AR lung tumor cells viability, ATP luminescence, 72 h; at 10 µM; stronger effect = lower value.
The nature of assay [6]: MRP1 drug-resistance reversers in H69AR cells – cell-based, doxorubicin co-treatment, pilot screen (AID 601;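 active = viability loss from added drug above about 55%, and viability with drug at most 40%, in both replicates, limit read from the data, passing the limit was not always enough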). To be noted: CellTiter-Glo, 72 h, at 10 µM; for differential viability (reversal): stronger effect = higher value.
Assay [7] can be described thus: yeast transport mutant growth inhibition pilot in 384-well plates, post-Golgi transport modulator project (AID 636; in the data active = inhibition above about 31%). To be noted: absorbance 615 nm, about 18 h, stronger effect = higher value.
Assay [8] is described as follows: growth suppression of yeast trafficking mutant, preliminary HTS, modulators of trafficking downstream of Golgi apparatus project, 1536-format plate, OD 615 nm (AID 637; in the data active = inhibition above about 30%). Particulars: yeast transport mutant growth, absorbance 615 nm, 18 h; stronger effect = higher value.
Setting [9] is: H69AR cells + 2 uM doxorubicin, measured here: viability with 2 uM doxorubicin, stronger effect = lower value.
Setting [10] is: H69AR cells, compound alone cytotoxicity.

Calls of active or inactive are those of the source.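 The calls were made as follows, unless noted: active = viability at or below 10% of carrier control in both of two separate runs; inconclusive = viability at or below 10% in only one of the two runs; inactive = the rest.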

The viability is a read-out of living cells in per cent, often relative to untreated cells. By inhibition is commonly meant the drop in the measured response relative to a control, in per cent. In the case of `Cc1nc2ccccc2c(=O)n1CC(=O)N1CCOCC1`, the viability was 120% in assay [1]; 120% (inactive) in assay [3]; 107% (inactive) in assay [4]; 90.4% (inactive) in assay [5]; 99.8% in assay [6] (setting [9]); 90.4% in assay [6] (setting [10]). In addition, in assay [2], the Her2 level is 90.5% (inactive). In addition, the differential viability (reversal) in assay [6] (H69AR cells + 2 uM doxorubicin) is -9.46% (inactive). The inhibition in assay [7] is 0.67% (inactive); in assay [8], -4.35% (inactive).

Consider `COc1ccc(NC(=O)C(C)NS(=O)(=O)c2ccc(NC(C)=O)cc2)cc1Cl` (stereo not given), for which the viability in assay [1] was 124%; in assay [3], 124% (inactive); in assay [4], 103% (inactive); in assay [5], 95% (inactive); in assay [6] (setting [9]) it was 87.4%; in assay [6] (setting [10]), 95%. Besides, in assay [2], the Her2 level is 97% (inactive). For the same molecule, the differential viability (reversal) in assay [6] (H69AR cells + 2 uM doxorubicin) is 7.65% (inactive). For the same molecule, the inhibition in assay [7] was -6% (inactive); in assay [8] it was -1.75% (inactive).

For `Cc1ccc(S(=O)(=O)N[C@@H](C)C(=O)N2CCC(C(=O)N3CCC[C@H]3C(=O)O)CC2)cc1`, the viability in assay [1] is 98%; in assay [3] it was 98% (inactive); in assay [4] it was 88.7% (inactive); in assay [5], 102% (inactive); in assay [6] (setting [9]), 93.6%; in assay [6] (setting [10]) it was 102%. In addition, the Her2 level in assay [2] was 100% (inactive). Besides, in assay [6] (H69AR cells + 2 uM doxorubicin), the differential viability (reversal) was 8.07% (inactive). The inhibition in assay [7] is -4.4% (inactive); in assay [8], 1.31% (inactive).

On to `Cc1nc2ccccc2cc1C(=O)NCc1ccco1`, for which the viability in assay [1] was 130%; in assay [3], 130% (inactive); in assay [4] it was 91.3% (inactive); in assay [5], 93.3% (inactive); in assay [6] (setting [9]) it was 85.1%; in assay [6] (setting [10]), 93.3%. For the same molecule, in assay [2], the Her2 level was 90% (inactive). Also, in assay [6] (H69AR cells + 2 uM doxorubicin), the differential viability (reversal) was 8.23% (inactive). Further, the inhibition was -4.93% (inactive) in assay [7] and 7.42% (inactive) in assay [8].

On to `CCOc1cc(C2C(C(=O)OC(C)C)=C(C)N=C3SCCC(=O)N32)ccc1OC(C)=O` (stereo not given), for which the viability in assay [1] is 93%; in assay [3], 93% (inactive); in assay [4], 96.5% (inactive); in assay [5], 93.3% (inactive); in assay [6] (setting [9]), 89.9%; in assay [6] (setting [10]) it was 93.3%. The Her2 level in assay [2] was 78.5% (inactive). For the same molecule, the differential viability (reversal) in assay [6] (H69AR cells + 2 uM doxorubicin) is 3.33% (inactive). The inhibition in assay [7] was -2.89% (inactive); in assay [8], 2.18% (inactive).

On to `COc1ccccc1C(=O)Nc1ccc(S(=O)(=O)N2CCCC2)cc1`, for which the viability is 95.5% in assay [1]; 95.5% (inactive) in assay [3]; 81.9% (inactive) in assay [4]; 94.5% (inactive) in assay [5]; 78.4% in assay [6] (setting [9]); 94.5% in assay [6] (setting [10]). Moreover, in assay [2], the Her2 level was 76.5% (inactive). In assay [6] (H69AR cells + 2 uM doxorubicin), the differential viability (reversal) is 16.2% (inactive). Moreover, the inhibition is -4.93% (inactive) in assay [7] and 0.49% (inactive) in assay [8].

Take `Cc1cccc(C(=O)N2CCC(n3nnc4cc(F)ccc43)CC2)c1`: the viability is 95% in assay [1]; 95% (inactive) in assay [3]; 92.6% (inactive) in assay [4]; 86.4% (inactive) in assay [5]; 90.4% in assay [6] (setting [9]); 86.4% in assay [6] (setting [10]). In assay [2], the Her2 level is 113% (inactive). For the same molecule, the differential viability (reversal) in assay [6] (H69AR cells + 2 uM doxorubicin) is -3.98% (inactive). The inhibition is -3.21% (inactive) in assay [7] and 2.67% (inactive) in assay [8].

On to `CNC(=O)CC(C(=O)O)c1ccc(OCC(C)C)cc1` (stereo not given), for which the viability in assay [1] is 90.5%; in assay [3] it was 90.5% (inactive); in assay [4] it was 84.4% (inactive); in assay [5] it was 93.9% (inactive); in assay [6] (setting [9]), 89.2%; in assay [6] (setting [10]) it was 93.9%. Also, in assay [2], the Her2 level is 102% (inactive). Further, the differential viability (reversal) in assay [6] (H69AR cells + 2 uM doxorubicin) was 4.75% (inactive). For the same molecule, the inhibition in assay [7] was -2.11% (inactive); in assay [8] it was 9.84% (inactive).

As to `Cc1cc(C)n(-c2ccc(C(=O)Nc3ccc4c(c3)OCCO4)cc2)n1`, the viability in assay [1] is 93%; in assay [3] it was 93% (inactive); in assay [4], 62.2% (inactive); in assay [5], 89% (inactive); in assay [6] (setting [9]), 95.2%; in assay [6] (setting [10]), 89%. For the same molecule, in assay [2], the Her2 level was 77.5% (inactive). Besides, the differential viability (reversal) in assay [6] (H69AR cells + 2 uM doxorubicin) is -6.18% (inactive). Further, the inhibition was 1.03% (inactive) in assay [7] and -2% (inactive) in assay [8].

`Cc1c(C#N)sc2nc(-c3ccccc3)nc(N3CCCC3)c12`: the viability was 85.5% in assay [1]; 85.5% (inactive) in assay [3]; 82.1% (inactive) in assay [4]; 77% (inactive) in assay [5]; 88.1% in assay [6] (setting [9]); 77% in assay [6] (setting [10]). In addition, the Her2 level in assay [2] was 83% (inactive). In assay [6] (H69AR cells + 2 uM doxorubicin), the differential viability (reversal) was -11.2% (inactive). The inhibition in assay [7] is -3.59% (inactive); in assay [8], -8% (inactive).

Turning to `c1ccc2c(c1)sc1nnnn12`, the viability in assay [1] is 94.5%; in assay [3] it was 94.5% (inactive); in assay [4], 79.9% (inactive); in assay [5], 86.6% (inactive); in assay [6] (setting [9]), 100%; in assay [6] (setting [10]), 86.6%. In addition, in assay [2], the Her2 level is 81% (inactive). Besides, the differential viability (reversal) in assay [6] (H69AR cells + 2 uM doxorubicin) is -13.7% (inactive). Besides, the results for the inhibition in assay [7] and in assay [8] were -5.07% (inactive) and 1.97% (inactive), respectively.

Regarding `CC(C(=O)NCc1cccnc1)N1C(=O)c2ccccc2C1=O` (stereo not given), the viability is 103% in assay [1]; 103% (inactive) in assay [3]; 99.9% (inactive) in assay [4]; 93.7% (inactive) in assay [5]; 97.5% in assay [6] (setting [9]); 93.7% in assay [6] (setting [10]). In addition, the Her2 level in assay [2] was 97% (inactive). For the same molecule, in assay [6] (H69AR cells + 2 uM doxorubicin), the differential viability (reversal) was -3.79% (inactive). In addition, the figures for the inhibition in assay [7] and in assay [8] were -3.03% (inactive) and -4.36% (inactive), respectively.

Consider `O=C(Nc1ccccc1C(=O)N1CCN(c2ccccc2)CC1)c1ccco1`, for which the viability in assay [1] is 96%; in assay [3], 96% (inactive); in assay [4], 95.6% (inactive); in assay [5], 100% (inactive); in assay [6] (setting [9]) it was 94.2%; in assay [6] (setting [10]), 100%. For the same molecule, the Her2 level in assay [2] is 101% (inactive). For the same molecule, the differential viability (reversal) in assay [6] (H69AR cells + 2 uM doxorubicin) is 5.93% (inactive). Moreover, the inhibition was -2.53% (inactive) in assay [7] and 4.43% (inactive) in assay [8].

Regarding `O=C(Cn1c(SCC(=O)N2CCCc3ccccc32)nc2ccccc21)N1CCCC1`, the viability in assay [1] is 94%; in assay [3] it was 94% (inactive); in assay [4], 104% (inactive); in assay [5], 98.3% (inactive); in assay [6] (setting [9]) it was 93.6%; in assay [6] (setting [10]) it was 98.3%. For the same molecule, the Her2 level in assay [2] is 96% (inactive). In addition, in assay [6] (H69AR cells + 2 uM doxorubicin), the differential viability (reversal) is 4.66% (inactive). Besides, the inhibition is -6.05% (inactive) in assay [7] and -2.38% (inactive) in assay [8].

Take `CCn1c(NCc2ccc(N(C)C)cc2)nc2ccccc21`: the viability in assay [1] is 84.5%; in assay [3], 84.5% (inactive); in assay [4] it was 101% (inactive); in assay [5] it was 97.9% (inactive); in assay [6] (setting [9]) it was 86.7%; in assay [6] (setting [10]) it was 97.9%. In addition, the Her2 level in assay [2] is 87.5% (inactive). Further, in assay [6] (H69AR cells + 2 uM doxorubicin), the differential viability (reversal) was 11.2% (inactive). The inhibition in assay [7] was -2.03% (inactive); in assay [8] it was -1.5% (inactive).
